Data published in ChEMBL document CHEMBL1132488, “On the bioactive conformation of NAN-190 (1) and MP3022 (2), 5-HT(1A) receptor antagonists” (J Med Chem, 1999).

Legend:
[1] = species: Rattus norvegicus; test: Effect on 8-OH-DAPT- induced behavioral syndrome(FBP: flat body posture) by the compound in reserpine pretreated rats at a dose of 8.; format: functional
How it was run: (§1)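 Reserpinized male Wistar rats (reserpine 1 mg/kg sc, 18 h before), groups of 6. Compound given ip in 1% Tween 80 60 min before 8-OH-DPAT 5 mg/kg sc. FBP/FT rated 0–3 at 3, 6, 9, 12 and 15 min after agonist, summed (max 15). Mean ± SEM; Newman–Keuls test; ED50 with range.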

[2] = species: Rattus norvegicus; test: Induction of behavioral syndrome(FBP: flat body posture) by the compound in reserpine pretreated rats at a dose of 4.; format: functional
How it was run: (§2)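 Male Wistar rats (260–300 g) were given reserpine 1 mg/kg sc in saline 18 h before testing. Test compound was then given alone ip as a 1% Tween 80 suspension (2 mL/kg). FBP and FT were each scored 0–3 and summed (maximum 15). n=6 per group; mean ± SEM; Newman–Keuls test.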

[3] = species: Rattus norvegicus; test: Induction of behavioral syndrome(FT: forepaw treading) by the compound in reserpine pretreated rats at a dose of 16.; format: functional; how it was run: as §2
[4] = species: Rattus norvegicus; test: Induction of behavioral syndrome(FT: forepaw treading) by the compound in reserpine pretreated rats at a dose of 4.; format: functional; how it was run: as §2
[5] = species: Rattus norvegicus; test: Induction of behavioral syndrome(FT: forepaw treading) by the compound in reserpine pretreated rats at a dose of 8.; format: functional; how it was run: as §2
[6] = test system: Rattus norvegicus; test: Induction of LLR(lower lip retraction) by the compound in rats at a dose of 8 mg/kg; format: functional
How it was run: (§3)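 Male Wistar rats, groups of 6, given compound alone ip as 1% Tween 80 suspension. Lower incisor visibility scored 0/0.5/1 at 15, 30 and 45 min after dosing, summed (max 3 per rat). Mean ± SEM versus vehicle, Newman–Keuls test; ED50 with range.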

[7] = species: Rattus norvegicus; test: Dose Inducing behavioral syndrome(FT: forepaw treading) by the compound in reserpine pretreated rats.; format: functional
How it was run: (§4)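 Male Wistar rats (260–300 g), groups of 6, given reserpine 1 mg/kg sc 18 h before test. Compounds given ip as 1% Tween 80 suspension. FBP and FT rated 0–3 in 45-s sessions every 3 min, starting 3 min after dosing. Score summed over 5 periods (max 15 per symptom). Mean ± SEM; Newman–Keuls test.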

[8] = test system: Rattus norvegicus; test: Induction of LLR(lower lip retraction) by the compound in rats at a dose of 16 mg/kg; format: functional; how it was run: as §3
[9] = species: Rattus norvegicus; test: Effect on 8-OH-DAPT- induced behavioral syndrome(FT: forepaw treading) by the compound in reserpine pretreated rats at a dose of 16.; format: functional; how it was run: as §1
[10] = species: Rattus norvegicus; test: Effect on 8-OH-DAPT- induced behavioral syndrome(FBP: flat body posture) by the compound in reserpine pretreated rats at a dose of 16.; format: functional; how it was run: as §1
[11] = species: Rattus norvegicus; test: Effect on 8-OH-DAPT- induced behavioral syndrome(FBP: flat body posture) by the compound in reserpine pretreated rats at a dose of 4.; format: functional; how it was run: as §1
[12] = test system: Rattus norvegicus; test: Effect on 8-OH-DPAT-Induced LLR(lower lip retraction) in rats at a dose of 8 mg/kg; format: functional
How it was run: (§5)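 Male Wistar rats, groups of 6. Compound given ip in 1% Tween 80 45 min before 8-OH-DPAT 1 mg/kg sc. Lower incisor visibility scored 0/0.5/1 at 15, 30 and 45 min after agonist, summed (max 3). Mean ± SEM; Newman–Keuls test; ED50 with range.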

[13] = species: Rattus norvegicus; test: Dose inhibiting 8-OH-DPAT-induced behavioral syndrome(FBP: flat body posture) by the compound in reserpine pretreated rats.
[14] = species: Rattus norvegicus; test: Effective dose of the required to inhibit symptoms produced by 8-OH-DPAT; format: functional; how it was run: as §1
[15] = species: Rattus norvegicus; test: Effect on 8-OH-DAPT- induced behavioral syndrome(FT: forepaw treading) by the compound in reserpine pretreated rats at a dose of 8.; format: functional; how it was run: as §1
[16] = test system: Rattus norvegicus; test: Effect on 8-OH-DPAT-Induced LLR(lower lip retraction) in rats at a dose of 32 mg/kg; format: functional; how it was run: as §5
[17] = species: Rattus norvegicus; test: Induction of behavioral syndrome(FBP: flat body posture) by the compound in reserpine pretreated rats at a dose of 8.; format: functional; how it was run: as §2
[18] = species: Rattus norvegicus; test: Induction of behavioral syndrome(FBP: flat body posture) by the compound in reserpine pretreated rats at a dose of 16.; format: functional; how it was run: as §4
[19] = test system: Rattus norvegicus; test: Induction of LLR(lower lip retraction) by the compound in rats at a dose of 32 mg/kg; format: functional; how it was run: as §3
[20] = test system: Rattus norvegicus; test: Effect on 8-OH-DPAT-Induced LLR(lower lip retraction) in rats at a dose of 16 mg/kg; format: functional; how it was run: as §5
[21] = species: Rattus norvegicus; test: Effect on 8-OH-DAPT- induced behavioral syndrome(FT: forepaw treading) by the compound in reserpine pretreated rats at a dose of 4.; format: functional; how it was run: as §1
[22] = biological target: T1, 5-hydroxytryptamine receptor 1A (Rattus norvegicus, UniProt P19327); test: Ability to displace [3H]8-OH-DPAT from 5-hydroxytryptamine 1A receptor
T1 sequence (P19327 whole entry): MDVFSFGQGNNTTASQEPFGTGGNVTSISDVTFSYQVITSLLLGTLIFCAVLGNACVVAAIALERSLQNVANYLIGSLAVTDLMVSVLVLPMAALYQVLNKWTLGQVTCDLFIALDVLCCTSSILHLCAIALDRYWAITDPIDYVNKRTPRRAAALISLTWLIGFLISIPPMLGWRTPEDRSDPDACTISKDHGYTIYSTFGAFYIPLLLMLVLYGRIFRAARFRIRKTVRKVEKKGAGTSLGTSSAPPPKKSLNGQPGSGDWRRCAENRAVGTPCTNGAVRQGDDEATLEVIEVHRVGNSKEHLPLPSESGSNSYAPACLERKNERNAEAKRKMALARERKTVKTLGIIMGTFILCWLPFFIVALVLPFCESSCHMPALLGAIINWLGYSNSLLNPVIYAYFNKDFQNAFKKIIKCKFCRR
How it was run: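 Rat hippocampal membranes, [3H]8-OH-DPAT radioligand. Ki from at least three competition experiments, each with 10–14 drug concentrations run in triplicate. Ki calculated with the Cheng–Prusoff equation.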

[23] = species: Rattus norvegicus; test: Induction of behavioral syndrome(FBP: flat body posture) by the compound in reserpine pretreated rats at a dose of 4; FBP mean score; format: functional; how it was run: as §2
[24] = species: Rattus norvegicus; test: Effect on 8-OH-DAPT- induced behavioral syndrome(FBP: flat body posture) by the compound in reserpine pretreated rats at a dose of 4; FBP mean score; format: functional; how it was run: as §1
[25] = species: Rattus norvegicus; test: Induction of behavioral syndrome(FT: forepaw treading) by the compound in reserpine pretreated rats at a dose of 8; FT mean score; format: functional; how it was run: as §2
[26] = species: Rattus norvegicus; test: Effective dose required to induce LLR(lower lip retraction); format: functional; how it was run: as §3
[27] = species: Rattus norvegicus; test: Effect on 8-OH-DAPT- induced behavioral syndrome(FT: forepaw treading) by the compound in reserpine pretreated rats at a dose of 16; format: functional; how it was run: as §1
[28] = species: Rattus norvegicus; test: Induction of behavioral syndrome(FT: forepaw treading) by the compound in reserpine pretreated rats at a dose of 16; FT mean score; format: functional; how it was run: as §2
[29] = species: Rattus norvegicus; test: Induction of behavioral syndrome(FBP: flat body posture) by the compound in reserpine pretreated rats at a dose of 16; FBP mean score; format: functional; how it was run: as §4
[30] = species: Rattus norvegicus; test: Induction of behavioral syndrome(FT: forepaw treading) by the compound in reserpine pretreated rats at a dose of 4; FT mean score; format: functional; how it was run: as §2
[31] = test system: Rattus norvegicus; test: Induction of LLR(lower lip retraction) by the compound in rats at a dose of 16 mg/kg; LLR score; format: functional; how it was run: as §3
[32] = species: Rattus norvegicus; test: Dose Inducing behavioral syndrome(FBP: flat body posture) by the compound in reserpine pretreated rats; format: functional; how it was run: as §4
[33] = test system: Rattus norvegicus; test: Induction of LLR(lower lip retraction) by the compound in rats at a dose of 4 mg/kg; LLR score; format: functional; how it was run: as §3
[34] = species: Rattus norvegicus; test: Effect on 8-OH-DAPT- induced behavioral syndrome(FT: forepaw treading) by the compound in reserpine pretreated rats at a dose of 4; FT mean score; format: functional; how it was run: as §1
[35] = test system: Rattus norvegicus; test: Induction of LLR(lower lip retraction) by the compound in rats at a dose of 8 mg/kg; LLR score; format: functional; how it was run: as §3
[36] = species: Rattus norvegicus; test: Effect on 8-OH-DAPT- induced behavioral syndrome(FT: forepaw treading) by the compound in reserpine pretreated rats at a dose of 8; FT mean score; format: functional; how it was run: as §1
[37] = species: Rattus norvegicus; test: Effect on 8-OH-DAPT- induced behavioral syndrome(FBP: flat body posture) by the compound in reserpine pretreated rats at a dose of 16; FBP mean score; format: functional; how it was run: as §1
[38] = species: Rattus norvegicus; test: Induction of behavioral syndrome(FBP: flat body posture) by the compound in reserpine pretreated rats at a dose of 8; format: functional; how it was run: as §2
[39] = species: Rattus norvegicus; test: Effect on 8-OH-DAPT- induced behavioral syndrome(FBP: flat body posture) by the compound in reserpine pretreated rats at a dose of 8; FBP mean score; format: functional; how it was run: as §1
[40] = species: Rattus norvegicus; test: Dose Inducing behavioral syndrome(FT: forepaw treading) by the compound in reserpine pretreated rats; format: functional; how it was run: as §4

COc1ccccc1N1CCN(C2CCC(N3C(=O)[C@H]4CCCC[C@H]4C3=O)CC2)CC1 (stereo partly specified)
FBP mean score [1]: 9.8 | FBP mean score [2]: 0.2 | FT mean score [3]: 0.1 | FT mean score [4]: 0.2 | FT mean score [5]: 0.2 | LLR score [6]: 0.2 | ED50 [7]: 7.3 mg/kg | LLR score [8]: 0.3 | FT mean score [9]: 2 | FBP mean score [10]: 3.2 | FBP mean score [11]: 11.6 | LLR score [12]: 2.3 | ED50 [13]: 11 mg/kg | ED50 [14]: 20 mg/kg | FT mean score [15]: 5.4 | LLR score [16]: 1.1 | FBP mean score [17]: 0.1 | FBP mean score [18]: 0.1 | LLR score [19]: 0.3 | LLR score [20]: 1.6 | FT mean score [21]: 9.2 | Ki [22]: 72 nM

COc1ccccc1N1CCN(C2CCCC(n3nnc4ccccc43)C2)CC1 (stereo unspecified)
FBP mean score [23]: 0.6 | FBP mean score [24]: 12.5 | FT mean score [25]: 0.3 | ED50 [26]: 8 mg/kg | FT mean score [27]: 0.8 | FT mean score [28]: 0.1 | FBP mean score [29]: 1 | FT mean score [30]: 0.1 | LLR score [31]: 1.6 | ED50 [32]: 11 mg/kg | LLR score [33]: 0.9 | FT mean score [34]: 9.6 | LLR score [35]: 1.3 | FT mean score [36]: 3.5 | FBP mean score [37]: 6.2 | FBP mean score [38]: 0.5 | Ki [22]: 47 nM | FBP mean score [39]: 7 | ED50 [40]: 7 mg/kg
